Results on four compounds are retold here after article PMC10590554 (Drug Design, Development and Therapy, 2023).

SMILES strings stand for the structures. Several values for one entry are separate records, joined by “and”; a condition that tells them apart may be missing. Equal values may be shown once. Read-outs that look alike come from different tables or passages of the source.

For data set [1] the following is noted: with itraconazole, humans; cited from earlier work.
For data set [2] the following is noted: with itraconazole, rats; cited from earlier work.
The format of data set [3] is in vivo, Sprague-Dawley rats. As to conditions: rats. In a few lines: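 Male Sprague-Dawley rats (220–260 g), acclimatised one week, fasted 12 h with free water, n=7/group. Single dose of vehicle (0.5% CMC-Na), simvastatin 2 mg/kg or itraconazole 15 mg/kg, then erlotinib 12 mg/kg in 0.5% CMC-Na by oral gavage 30 min later. Tail-vein blood taken into heparin at 0–24 h; plasma assayed by UPLC-MS/MS with tinidazole IS. Mean ± SD; ANOVA with Dunnett; Tmax by Wilcoxon signed-rank.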

The conditions of data set [4]: with ketoconazole (CYP3A4 inhibitor); cited from earlier work.
For data set [5] the following is noted: after oral administration; cited from earlier work.
The conditions of data set [6]: cited from earlier work.
In a further data set the test system is CYP3A4. As to conditions: human microsomes and cDNA expressed human CYP enzymes; cited from earlier work.
For data set [7] the following is noted: with flavoured water; cited from earlier work.
Data set [8] is described as follows: Stability of erlotinib in rat plasma. The class given is in vitro ADME. To be noted: various storage conditions, QC 8 and 800 ng/mL. In short, it runs like this:
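Blank rat plasma spiked with erlotinib QC at 8 and 800 ng/mL, five replicates per level. Held at room temperature 4 h, at −80°C for 60 days, or through 3 freeze-thaw cycles; processed samples held 4°C 24 h. Acetonitrile-tinidazole protein precipitation, then UPLC-MS/MS against a 5–1000 ng/mL 1/x²-weighted curve. Accuracy taken as measured/theoretical concentration ×100%.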

For data set [9] the following is noted: co-administration with itraconazole; cited from earlier work.
[10] abbreviates: itraconazole group vs erlotinib alone group, P<0.05.
[11] abbreviates: itraconazole group vs erlotinib alone group, not significant.
The mark [12] stands for this setting: simvastatin group vs erlotinib alone group, P>0.05.

Consider `CCc1nc(C(N)=O)c(Nc2ccc(N3CCC(N4CCN(C)CC4)CC3)c(OC)c2)nc1NC1CCOCC1` [gilteritinib], for which the “increase of exposure of gilteritinib” value in data set [1] is on record as 2.2 fold; in data set [2], 1.4 fold.
With `C#Cc1cccc(Nc2ncnc3cc(OCCOC)c(OCCOC)cc23)c1` [Erlotinib, erlotinib], in data set [3] (15 mg/kg itraconazole with 12 mg/kg erlotinib vs erlotinib alone, P<0.05), the “increase of AUC” value was found to be 32.3%. Moreover, in data set [3] (setting [10]), the “decrease of CL/F” value is ~24.24% and 24.2%; the “increase of AUC0-t” value is on record as “approximately 32.32%”; the “increase of AUC0-∞” value is given as around 32.29%; the “increase of Cmax” value is ~33.54% and 33.5%. In data set [3] (setting [11]), the “decrease of Vz/F” value is listed as “approximately 19.30%” and the “increase of t1/2” value is on record as around 5.33%. In data set [3] (itraconazole group, P<0.05), the “AUC0-t, fold higher than erlotinib alone group” value is “approximately 1.32 fold”; the “AUC0-∞, fold higher than erlotinib alone group” value is listed as “approximately 1.32 fold”; the “Cmax, fold higher than erlotinib alone group” value is reported as around 1.34 fold. Besides, in data set [3] (setting [12]), the “decrease of CL/F” value was “approximately 6.06%”, the “increase of AUC0-∞” value is listed as around 9.50%, the “increase of Cmax” value is around 3.80% and the “increase of Vz/F” value was around 1.16%. Besides, the “increase of t1/2” value in data set [3] (setting [12]) is on record as around 7.56%. In data set [4], the “increase of AUC of erlotinib” value is recorded as 86% and the “increase of Cmax of erlotinib” value was 102%. Further, in [5], the “eliminated via urine and feces route” value is given as 91%. In data set [6] (combined with tamoxifen vs single administration), the “reduction of AUC of erlotinib” value is recorded as 54%. Further, the “share of metabolism by CYP3A4” value in the data set on CYP3A4 is given as 70%. Also, in data set [7], the “increase of AUC of erlotinib” value is recorded as 200% and the “increase of Cmax of erlotinib” value was 95%. Moreover, the “Accuracy over all stability conditions” value in data set [8] is given as 87.56–112.17%.
In the case of `N#CC1(c2ccc(NC(=O)c3cccnc3NCc3ccncc3)cc2)CCCC1` [apatinib], the “reduction of CL/F of apatinib” value in data set [9] is given as 40%.
`CC/C(=C(\c1ccccc1)c1ccc(OCCN(C)C)cc1)c1ccccc1` [tamoxifen]: the “increase of Cmax of tamoxifen” value in data set [6] (combined with erlotinib vs single administration) is listed as 46%.
